The values below come from ChEMBL document CHEMBL1148329, “Synthesis and structure-activity studies on N-[5-(1H-imidazol-4-yl)-5,6,7,8-tetrahydro-1-naphthalenyl]methanesulfonamide, an imidazole-containing alpha(1A)-adrenoceptor agonist” (J Med Chem, 2004).

For assay [1], the target named is T1, Alpha-2A adrenergic receptor (Homo sapiens, UniProt P08913).
T1 sequence (P08913 whole entry): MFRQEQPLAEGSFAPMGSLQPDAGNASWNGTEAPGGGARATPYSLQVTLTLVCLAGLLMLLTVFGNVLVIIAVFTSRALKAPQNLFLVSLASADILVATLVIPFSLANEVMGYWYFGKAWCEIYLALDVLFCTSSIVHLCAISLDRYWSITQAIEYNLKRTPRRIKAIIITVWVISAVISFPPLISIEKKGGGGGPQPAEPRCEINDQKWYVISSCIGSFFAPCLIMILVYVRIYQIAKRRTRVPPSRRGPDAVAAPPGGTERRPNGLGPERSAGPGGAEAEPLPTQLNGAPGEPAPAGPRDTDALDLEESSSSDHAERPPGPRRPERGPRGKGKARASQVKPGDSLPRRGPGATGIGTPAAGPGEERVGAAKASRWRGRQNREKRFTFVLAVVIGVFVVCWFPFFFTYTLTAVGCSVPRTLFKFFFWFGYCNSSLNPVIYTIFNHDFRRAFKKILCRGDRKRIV
The assay is described as follows: In vitro binding affinity towards alpha-2A adrenergic receptor of human clone in radioligand binding assay.

For assay [2], the target named is T2, Alpha-1A adrenergic receptor (Oryctolagus cuniculus) (UniProt O02824).
T2 sequence (whole entry): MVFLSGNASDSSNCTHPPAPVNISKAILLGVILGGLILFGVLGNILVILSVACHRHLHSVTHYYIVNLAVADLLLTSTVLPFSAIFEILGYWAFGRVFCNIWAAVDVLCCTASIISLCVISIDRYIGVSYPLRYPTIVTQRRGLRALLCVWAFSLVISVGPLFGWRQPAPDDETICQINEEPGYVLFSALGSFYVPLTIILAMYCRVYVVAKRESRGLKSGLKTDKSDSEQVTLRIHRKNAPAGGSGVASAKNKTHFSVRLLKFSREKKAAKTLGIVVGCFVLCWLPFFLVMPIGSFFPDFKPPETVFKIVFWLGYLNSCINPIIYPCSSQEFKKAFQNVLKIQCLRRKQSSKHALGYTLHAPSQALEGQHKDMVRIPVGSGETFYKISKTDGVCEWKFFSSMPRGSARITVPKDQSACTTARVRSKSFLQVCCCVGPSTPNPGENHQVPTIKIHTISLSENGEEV
Briefly: Functional agonism of the compounds to constrict tissue containing the alpha-1A adrenergic receptor in rabbit urethra. The format is tissue-based. In short, it runs like this: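 α1-agonist dose–response curves in isolated tissue: rabbit urethra (α1A), rat spleen (α1B), rat aorta (α1D). Agonist potency and efficacy read from the concentration–response curves.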

Assay [3] deals with T3, Alpha-1B adrenergic receptor (Rattus norvegicus) (UniProt P15823).
T3 sequence (whole entry): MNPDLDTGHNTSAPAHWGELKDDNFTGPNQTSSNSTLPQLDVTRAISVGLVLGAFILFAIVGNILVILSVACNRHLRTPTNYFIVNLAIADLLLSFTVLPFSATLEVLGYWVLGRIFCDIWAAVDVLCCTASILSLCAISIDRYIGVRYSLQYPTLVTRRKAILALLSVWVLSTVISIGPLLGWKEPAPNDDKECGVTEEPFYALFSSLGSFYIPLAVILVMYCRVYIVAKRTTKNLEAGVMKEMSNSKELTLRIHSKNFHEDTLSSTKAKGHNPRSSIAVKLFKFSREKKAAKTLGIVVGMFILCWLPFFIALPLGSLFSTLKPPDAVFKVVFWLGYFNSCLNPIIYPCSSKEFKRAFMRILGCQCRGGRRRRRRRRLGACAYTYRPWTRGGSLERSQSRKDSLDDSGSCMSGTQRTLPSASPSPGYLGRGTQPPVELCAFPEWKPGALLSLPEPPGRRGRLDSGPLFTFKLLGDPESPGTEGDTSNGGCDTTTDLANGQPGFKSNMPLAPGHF
The assay is described as follows: Functional agonism of the compounds to constrict tissue containing the alpha-1B adrenergic receptor in rat spleen. The assay is classed as tissue-based. In outline:
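Agonist dose–response curves were run on isolated tissue: rabbit urethra for α1A, rat spleen for α1B, and rat aorta for α1D.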

Assay [4] has as its system Canis familiaris. Briefly: Uroselectivity was determined by measuring effective dose required for 20 mmHg increase of mean arterial pressure (MAP) in vivo in dog. The format is functional, Canis lupus familiaris, Artery. In outline:
(§1)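 Dog model recording intraurethral pressure (IUP) and mean arterial pressure (MAP) simultaneously. Increasing iv doses given, maximal effect of each dose taken. Doses giving a 5 mmHg rise in IUP (ED Δ5) or 20 mmHg rise in MAP (ED Δ20) were calculated, in nmol/kg ± SEM, n ≥ 4 (2 or 3 where footnoted).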

For assay [5], the system named is Canis familiaris. The assay is described as follows: Uroselectivity was determined by measuring effective dose required for 5 mmHg increase of intraurethral pressure (IUP) in vivo in dog. The assay is classed as functional, Canis lupus familiaris. In outline: as §1
Assay [6] is described as follows: Selectivity is ratio of efficacy of alpha-2A to that of alpha1A adrenoceptor. The assay is classed as functional.
The species entered for a further assay is Rattus norvegicus. Briefly: Relative affinities for alpha2B and alpha1A receptors.
Assay [7] deals with Alpha adrenergic receptor 1A and 1D (Rattus norvegicus) (UniProt P23944+P43140). The assay is described as follows: Selectivity is ratio of pKi (binding affinity) of Alpha-1D to that of alpha1A. The format is protein assay.
The species named for assay [8] is Canis familiaris. Briefly: Ratio of MAP ED delta20 to that of IUP ED delta5.
Assay [9] has as its target T4, Alpha-2A adrenergic receptor (Rattus norvegicus) (UniProt P22909).
T4 sequence (whole entry): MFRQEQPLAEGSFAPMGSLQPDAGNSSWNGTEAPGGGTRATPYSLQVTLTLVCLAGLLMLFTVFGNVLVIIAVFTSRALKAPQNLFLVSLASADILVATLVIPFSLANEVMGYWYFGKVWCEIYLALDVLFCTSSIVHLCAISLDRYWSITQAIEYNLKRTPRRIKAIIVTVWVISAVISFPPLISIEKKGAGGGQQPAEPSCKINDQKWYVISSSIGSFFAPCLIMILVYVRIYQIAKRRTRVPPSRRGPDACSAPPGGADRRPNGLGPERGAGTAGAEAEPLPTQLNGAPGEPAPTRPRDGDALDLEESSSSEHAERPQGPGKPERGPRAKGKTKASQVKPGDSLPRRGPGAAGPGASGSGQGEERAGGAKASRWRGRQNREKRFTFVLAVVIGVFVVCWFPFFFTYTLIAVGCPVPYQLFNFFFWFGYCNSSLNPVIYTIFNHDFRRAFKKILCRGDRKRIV
Briefly: Efficacy relative to clonidine to constrict tissue containing the alpha-2A adrenergic receptor in rat prostatic vas deferens.

As a reminder, the Ki is a measure of affinity in units of concentration, obtained from inhibition or displacement. Low readings indicate tighter binding, high ones weaker binding.

The compound `O=C(Nc1cccc2c1CCCC2c1c[nH]cn1)C(F)(F)F` (stereo not drawn) gave a Ki in [1] of 309 nM. In addition, the pD2 in assay [2] came out at 6.28; in [3] it was 5.47. For the same compound, the “ED delta20” value with Canis familiaris [4] is 216 nM/kg. Also, in the assay on Canis familiaris [5], the “ED delta5” value stood at 188 nM/kg. The Selectivity in assay [6] was 0.1; in the assay filed under Rattus norvegicus, 4; in [7], 20. The Ratio in the assay filed under Canis familiaris [8] stood at 1.1. The Efficacy in assay [9] worked out at 100%.

The compound `COc1ccc(OC)c(C(O)CN)c1` (stereo not drawn) [DESGLYMIDODRINE] gave an inhibition constant (Ki) in [1] of 1450 nM. Moreover, the pD2 came out at 5.15 in assay [2] and 4.07 in assay [3]. Besides, the “ED delta20” value in the assay with Canis familiaris [4] was 250 nM/kg. In addition, the “ED delta5” value in the assay on Canis familiaris [5] amounted to 205 nM/kg. The results for the Selectivity (in [6]; in the assay filed under Rattus norvegicus; in assay [7]) were 0.001, 0.9 and 0.8, respectively. In addition, the Ratio in the assay filed under Canis familiaris [8] is on record as 1.3. This compound also registered an Efficacy in assay [9] of 20%.

For `CC(N)C(O)c1ccccc1` (stereo not drawn) [PHENYLPROPANOLAMINE], in [1], the Ki is 275 nM. Also, the pD2 in assay [2] was 3.63; in assay [3], 3.55. Moreover, the “ED delta20” value with Canis familiaris [4] was found to be 330 nM/kg. Further, in the assay on Canis familiaris [5], the “ED delta5” value came out at 1100 nM/kg. For the same compound, the Selectivity in [6] is 0.03; in the assay listed under Rattus norvegicus, 0.03; in assay [7], 1. In addition, the Ratio in the assay listed under Canis familiaris [8] was 0.4. Besides, the Efficacy in assay [9] came out at 85%.

Consider `O=S(=O)(CC(F)(F)F)Nc1cccc2c1CCCC2c1c[nH]cn1` (single isomer, unassigned; (+)), for which the inhibition constant (Ki) in [1] is 955 nM. The pD2 in assay [2] is 5.73. Moreover, in the assay on Canis familiaris [4], the “ED delta20” value amounted to 450 nM/kg. In the assay on Canis familiaris [5], the ED delta5 worked out at 156 nM/kg. The Selectivity in [6] is 0.14; in the assay filed under Rattus norvegicus it was over 80; in [7] it was over 80. Further, in the assay filed under Canis familiaris [8], the Ratio is listed as 3. Further, the Efficacy in assay [9] is 100%.

The compound `CN(c1cccc2c1CCCC2c1c[nH]cn1)S(C)(=O)=O` (stereo not drawn) had an inhibition constant (Ki) in assay [1] of 85.1 nM. Besides, the pD2 was determined as 6.16 in [2] and 5.65 in assay [3]. The “ED delta20” value in the assay with Canis familiaris [4] worked out at 225.3 nM/kg. In addition, the Selectivity in assay [6] was 0.12; in the assay filed under Rattus norvegicus it was 4; in [7], 3. For the same compound, in the assay listed under Canis familiaris [8], the Ratio turned out to be 2.5. Besides, the Efficacy in assay [9] amounted to 100%.
